The source of these data is ChEMBL document CHEMBL1782029, “Synthesis and biological evaluation of N-substituted benzo[c]phenanthrolines and benzo[c]phenanthrolinones as antiproliferative agents” (Eur J Med Chem, 2011).

Activity calls are given as the source filed them. The rule behind the calls is not given here.

In assay [1] the test system is Calf thymus DNA. The assay can be described thus: Binding affinity to calf thymus DNA at 20 uM by UV-vis spectrophotometry analysis. The settings on record: Bos taurus. It counts as nucleic-acid assay.
Assay [2] deals with HT-29. Kind of assay: Cytotoxicity against human HT-29 cells after 72 hrs by MTS assay. The assay is classed as functional, cell-based. To be noted: HT-29, 72 h.
Assay [3] deals with T1, DNA topoisomerase 1 (Homo sapiens) (UniProt P11387).
T1 sequence (whole entry): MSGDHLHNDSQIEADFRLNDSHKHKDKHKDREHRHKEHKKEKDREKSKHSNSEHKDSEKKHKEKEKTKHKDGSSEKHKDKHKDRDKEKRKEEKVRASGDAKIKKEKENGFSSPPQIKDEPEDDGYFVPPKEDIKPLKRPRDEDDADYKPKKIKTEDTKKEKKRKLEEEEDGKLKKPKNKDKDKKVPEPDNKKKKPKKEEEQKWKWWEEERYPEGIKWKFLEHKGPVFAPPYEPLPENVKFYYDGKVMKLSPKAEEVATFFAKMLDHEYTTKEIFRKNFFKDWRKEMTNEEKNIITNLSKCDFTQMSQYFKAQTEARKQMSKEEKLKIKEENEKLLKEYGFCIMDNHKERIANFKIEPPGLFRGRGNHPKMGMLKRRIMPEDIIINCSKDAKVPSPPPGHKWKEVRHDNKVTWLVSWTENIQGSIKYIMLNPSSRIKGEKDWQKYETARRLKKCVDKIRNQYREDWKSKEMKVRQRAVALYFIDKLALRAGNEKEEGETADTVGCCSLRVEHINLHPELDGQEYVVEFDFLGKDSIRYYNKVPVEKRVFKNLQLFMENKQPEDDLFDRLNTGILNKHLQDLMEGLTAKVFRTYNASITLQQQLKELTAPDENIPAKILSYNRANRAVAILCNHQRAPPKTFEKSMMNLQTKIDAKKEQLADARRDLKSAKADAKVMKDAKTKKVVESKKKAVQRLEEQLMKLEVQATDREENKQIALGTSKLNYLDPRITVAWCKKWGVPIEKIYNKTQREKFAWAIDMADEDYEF
Kind of assay: Inhibition of human recombinant topoisomerase 1-mediated relaxation of supercoiled pUC19 DNA assessed as formation of nicked DNA at 0.1 to 5 uM using ethidium bromide staining by agarose gel electrophoresis. The gist of the method: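 Supercoiled pUC19 plasmid (130 ng) was incubated with 4 units of human recombinant Top1 at 37 °C for 45 min in relaxation buffer (50 mM Tris pH 7.8, 50 mM KCl, 10 mM MgCl2, 1 mM DTT, 1 mM EDTA, 1 mM ATP) with increasing compound concentrations. Products were resolved on 1% agarose at room temperature, 2 h at 120 V, then stained with ethidium bromide and imaged under UV.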

Assay [4] concerns the target DNA topoisomerase 2-alpha (Homo sapiens) (UniProt P11388). The assay can be described thus: Inhibition of human topoisomerase 2 assessed as formation of nicked form of supercoiled pUC19 DNA at 50 uM after 45 mins using ethidium bromide staining by agarose gel analysis.
Assay [5] has the same target. The assay can be described thus: Inhibition of human topoisomerase 2 assessed as formation of linear form of supercoiled pUC19 DNA at 50 uM after 45 mins using ethidium bromide staining by agarose gel analysis.
The subject of assay [6] is Calf thymus DNA. The assay can be described thus: Binding affinity to calf thymus DNA by circular dichroism analysis. The assay is classed as nucleic-acid assay. To be noted: Bos taurus. In general terms: Circular dichroism is the unequal absorption of left and right circularly polarised light.
The subject of assay [7] is HT-29. The assay can be described thus: Cell cycle arrest in human HT-29 cells at G2/M phase at 0.1 to 2.5 uM after 48 hrs using propidium iodide staining by FACS analysis. It counts as functional, cell-based. The gist of the method: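 Exponentially growing HT-29 colon carcinoma cells (300,000 per well) were plated for 24 h, then exposed to 0.1, 1 or 2.5 µM compound for 48 h. Cells were fixed, stained with propidium iodide and analysed by flow cytometry (FACScan).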
(In flow cytometry, cells or beads pass a laser one at a time.)

Another assay concerns Nucleic Acid. Kind of assay: Binding affinity to 265 bp of 3'-end-radio-labelled DNA fragment at 0.5 to 5 uM treated 15 mins before Dnase 1-mediated digestion by footprinting assay. It counts as nucleic-acid assay. In outline: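 DNase I footprinting. It was equilibrated with compound for 15 min at 37 °C, then digested 3 min with DNase I (0.01 unit/ml) in 20 mM NaCl, 2 mM MgCl2, 2 mM MnCl2, pH 7.3. Samples were lyophilised, denatured at 90 °C and run on an 8% denaturing polyacrylamide gel.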

The target in assay [8] is T1, DNA topoisomerase 1 (Homo sapiens). The assay can be described thus: Inhibition of camptothecin-induced poisoning effect of human topoisomerase 1 assessed as suppression of CPT-induced 117 bp DNA cleavage by SDS-PAGE analysis.
Assay [9] has the same target. Kind of assay: Inhibition of human recombinant topoisomerase 1 assessed as cleavage of 117-mer DNA fragment at 20 to 50 uM using ethidium bromide staining by agarose gel electrophoresis analysis.

DNA topoisomerase 2-alpha (Homo sapiens), sequence (P11388 whole entry): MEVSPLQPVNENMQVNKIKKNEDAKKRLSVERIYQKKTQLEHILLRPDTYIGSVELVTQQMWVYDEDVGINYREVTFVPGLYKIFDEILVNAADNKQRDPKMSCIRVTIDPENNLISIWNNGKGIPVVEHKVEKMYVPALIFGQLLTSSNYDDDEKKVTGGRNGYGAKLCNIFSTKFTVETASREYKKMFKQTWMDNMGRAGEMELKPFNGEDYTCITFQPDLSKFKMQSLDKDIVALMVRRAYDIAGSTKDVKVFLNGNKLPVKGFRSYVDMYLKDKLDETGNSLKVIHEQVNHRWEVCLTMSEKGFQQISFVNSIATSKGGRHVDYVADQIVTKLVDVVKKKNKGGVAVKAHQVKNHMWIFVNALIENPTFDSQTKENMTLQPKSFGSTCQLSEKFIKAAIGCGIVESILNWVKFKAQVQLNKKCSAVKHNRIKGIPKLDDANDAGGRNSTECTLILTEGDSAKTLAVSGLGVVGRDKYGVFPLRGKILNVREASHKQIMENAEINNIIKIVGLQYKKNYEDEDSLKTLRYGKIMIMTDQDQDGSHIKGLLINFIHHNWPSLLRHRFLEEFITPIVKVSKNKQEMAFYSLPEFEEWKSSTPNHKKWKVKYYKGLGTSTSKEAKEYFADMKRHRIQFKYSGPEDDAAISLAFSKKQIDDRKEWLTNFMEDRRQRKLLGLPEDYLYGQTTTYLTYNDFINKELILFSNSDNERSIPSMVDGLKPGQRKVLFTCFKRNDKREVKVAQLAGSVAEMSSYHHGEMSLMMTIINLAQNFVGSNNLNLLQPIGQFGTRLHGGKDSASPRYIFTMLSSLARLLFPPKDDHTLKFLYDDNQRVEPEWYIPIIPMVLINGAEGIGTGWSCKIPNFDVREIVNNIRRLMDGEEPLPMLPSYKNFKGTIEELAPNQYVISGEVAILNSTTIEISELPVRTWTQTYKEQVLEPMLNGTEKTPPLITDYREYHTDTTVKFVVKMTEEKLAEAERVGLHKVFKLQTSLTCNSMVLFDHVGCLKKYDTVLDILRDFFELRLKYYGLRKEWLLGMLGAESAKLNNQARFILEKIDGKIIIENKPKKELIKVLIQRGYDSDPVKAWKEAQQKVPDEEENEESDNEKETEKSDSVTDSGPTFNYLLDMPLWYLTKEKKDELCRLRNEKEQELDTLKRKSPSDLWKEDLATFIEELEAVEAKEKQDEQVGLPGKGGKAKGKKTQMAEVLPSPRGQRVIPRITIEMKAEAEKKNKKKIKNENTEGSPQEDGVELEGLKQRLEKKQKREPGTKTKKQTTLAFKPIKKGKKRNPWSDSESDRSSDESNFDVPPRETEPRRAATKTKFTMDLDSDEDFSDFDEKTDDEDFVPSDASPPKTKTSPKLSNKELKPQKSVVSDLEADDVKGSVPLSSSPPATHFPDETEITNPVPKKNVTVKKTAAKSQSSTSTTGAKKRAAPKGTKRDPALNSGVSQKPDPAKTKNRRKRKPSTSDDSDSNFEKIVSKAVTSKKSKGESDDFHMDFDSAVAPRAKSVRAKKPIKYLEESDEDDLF

Turning to `CCN(CC)CCn1c(=O)c2cc3c(cc2c2ccc4cnccc4c21)OCO3`, the result with Calf thymus DNA [1], with Calf thymus DNA [6] and with HT-29 [7] was Active. In addition, the IC50 in the assay with HT-29 [2] turned out to be 230 nM. Also, the “Top1 relaxation inhibition (qualitative call)” value (shortened to “Top1 relaxation inhibition”) in [3] was “Active”. Further, the inhibition result in assay [4], in assay [5] and in assay [9] was “inactive” in each case. For the same compound, the inhibition entry with Nucleic Acid is “Active”. Moreover, the inhibition result in assay [8] was “Dose-dependent effect”.

With `CCN(CC)CCCNc1nc2c3ccncc3ccc2c2cc(OC)c(OC)cc12`, the result with Calf thymus DNA [1] and in the assay with Calf thymus DNA [6] was Active. This compound also returned an IC50 with HT-29 [2] of 5470 nM. In addition, in [3], the “Top1 relaxation inhibition” value is “Active”. The inhibition result (in assay [4]; in [5]; in the assay on Nucleic Acid; in [9]) was “inactive” in each case. For the same compound, the inhibition result in assay [8] is “Dose-dependent effect”.

With `CN(C)CCCn1c(=O)c2cc3c(cc2c2ccc4cnccc4c21)OCO3`, the result with Calf thymus DNA [1], with Calf thymus DNA [6] and in the assay on HT-29 [7] was Active. Moreover, it took 240 nM to reach half-maximal inhibition in the assay on HT-29 [2] (IC50). Also, in assay [3], the “Top1 relaxation inhibition” value was “Active”. For the same compound, the inhibition entry in [4], in assay [5] and in assay [9] was “inactive” in each case. Also, the inhibition entry in the assay on Nucleic Acid is “Active”. Also, the inhibition result in assay [8] is “Dose-dependent effect”.

In the case of `CN(C)CCCNc1nc2c3ccncc3ccc2c2cc3c(cc12)OCO3`, the result with Calf thymus DNA [1] and with Calf thymus DNA [6] was Active. This compound registered an IC50 with HT-29 [2] of 7620 nM. Further, the “Top1 relaxation inhibition” value in assay [3] was “Active”. In addition, the inhibition result (in assay [4]; in assay [5]; in the assay on Nucleic Acid; in [9]) was “inactive” in each case. In addition, the inhibition entry in assay [8] is “Dose-dependent effect”.

Take `COc1cc2c(NCCN(C)C)nc3c4cccnc4ccc3c2cc1OC`: the outcome in the assay on Calf thymus DNA [1] and in the assay with Calf thymus DNA [6] was Active. In the assay on HT-29 [2], this compound displayed an IC50 of 970 nM. Besides, in assay [3], the “Top1 relaxation inhibition” value is “Active”. The inhibition entry in assay [4], in assay [5] and in assay [9] was “inactive” throughout. In the assay with Nucleic Acid, the inhibition result is “Active”. Also, the inhibition result in assay [8] is “Dose-dependent effect”.

For the compound `CCN(CC)CCCNc1nc2c3cccnc3ccc2c2cc(OC)c(OC)cc12`, the result in the assay on Calf thymus DNA [1] and in the assay on Calf thymus DNA [6] was Active. In the assay with HT-29 [2], this compound gave an IC50 of 5770 nM. In [3], the “Top1 relaxation inhibition” value was “Active”. Further, the inhibition result in [4], in [5] and in [9] was “inactive” throughout. In the assay with Nucleic Acid, the inhibition result is “Active”. Besides, in assay [8], the inhibition result was “Dose-dependent effect”.

As for `COc1cc2c(NCCCN(C)C)nc3c4cccnc4ccc3c2cc1OC`, the outcome in the assay with Calf thymus DNA [1] and in the assay on Calf thymus DNA [6] was Active. Moreover, the IC50 in the assay on HT-29 [2] is 3330 nM. Moreover, in [3], the “Top1 relaxation inhibition” value was “Active”. Besides, the inhibition result in assay [4], in assay [5] and in [9] was “inactive” in each case. Further, the inhibition entry in the assay on Nucleic Acid was “Active”. Also, the inhibition result in [8] was “Dose-dependent effect”.

On to `CN(C)CCNc1nc2c3ccncc3ccc2c2cc3c(cc12)OCO3`, for which the result in the assay on Calf thymus DNA [1], in the assay with Calf thymus DNA [6] and with HT-29 [7] was Active. This compound also registered a 50% inhibitory concentration (IC50) in the assay with HT-29 [2] of 70 nM. Further, the “Top1 relaxation inhibition” value in assay [3] was “Active”. Besides, the inhibition result in [4], in [5] and in [9] was “inactive” in each case. The inhibition result with Nucleic Acid is “Active”. Moreover, in assay [8], the inhibition entry was “Dose-dependent effect”.

For the compound `CN(C)CCn1c(=O)c2cc3c(cc2c2ccc4ncccc4c21)OCO3`, the result in the assay with Calf thymus DNA [1], in the assay on Calf thymus DNA [6] and in the assay with HT-29 [7] was Active. For the same compound, the IC50 in the assay with HT-29 [2] was determined as 120 nM. Moreover, the “Top1 relaxation inhibition” value in assay [3] is “Active”. The inhibition entry in [4], in assay [5] and in assay [9] was “inactive” in each case. Besides, the inhibition entry in the assay with Nucleic Acid was “Active”. Also, the inhibition result in assay [8] is “Dose-dependent effect”.

Consider `CCN(CC)CCn1c(=O)c2cc3c(cc2c2ccc4ncccc4c21)OCO3`, for which the result in the assay on Calf thymus DNA [1], in the assay with Calf thymus DNA [6] and in the assay with HT-29 [7] was Active. This compound also yielded an IC50 in the assay on HT-29 [2] of 75 nM. The “Top1 relaxation inhibition” value in [3] was “Active”. The inhibition result in assay [4], in assay [5] and in [9] was “inactive” in each case. Moreover, the inhibition result in the assay on Nucleic Acid was “Active”. Besides, the inhibition entry in assay [8] is “Dose-dependent effect”.

Take `CN(C)CCn1c(=O)c2cc3c(cc2c2ccc4cnccc4c21)OCO3`: the result in the assay on Calf thymus DNA [1], in the assay with Calf thymus DNA [6] and in the assay with HT-29 [7] was Active. Also, half-maximal inhibition with HT-29 [2] (IC50) required 78 nM. For the same compound, the “Top1 relaxation inhibition” value in assay [3] was “Active”. For the same compound, the inhibition result in assay [4], in [5] and in assay [9] was “inactive” throughout. For the same compound, in the assay with Nucleic Acid, the inhibition result is “Active”. In addition, in assay [8], the inhibition result is “Dose-dependent effect”.

Turning to `CN(C)CCNc1nc2c3cccnc3ccc2c2cc3c(cc12)OCO3`, the result with Calf thymus DNA [1], in the assay on Calf thymus DNA [6] and with HT-29 [7] was Active. In addition, half-maximal inhibition with HT-29 [2] (IC50) required 110 nM. Further, the “Top1 relaxation inhibition” value in assay [3] was “Active”. Further, the inhibition entry in [4], in [5] and in assay [9] was “inactive” throughout. Moreover, the inhibition entry in the assay with Nucleic Acid was “Active”. For the same compound, in [8], the inhibition entry is “Dose-dependent effect”.

With `COc1cc2c(NCCCN(C)C)nc3c4ccncc4ccc3c2cc1OC`, the result in the assay on Calf thymus DNA [1] and in the assay on Calf thymus DNA [6] was Active. In addition, the IC50 in the assay on HT-29 [2] stood at 3140 nM. The “Top1 relaxation inhibition” value in [3] was “Active”. In addition, the inhibition entry (in [4]; in assay [5]; in the assay with Nucleic Acid; in assay [9]) was “inactive” in each case.

Consider `CN(C)CCCn1c(=O)c2cc3c(cc2c2ccc4ncccc4c21)OCO3`, for which the outcome with Calf thymus DNA [1], in the assay with Calf thymus DNA [6] and in the assay with HT-29 [7] was Active. It took 230 nM to reach half-maximal inhibition in the assay with HT-29 [2] (IC50). Moreover, the “Top1 relaxation inhibition” value in [3] was “Active”. Moreover, the inhibition result in assay [4], in [5] and in [9] was “inactive” each time. For the same compound, in the assay on Nucleic Acid, the inhibition result is “Active”. In addition, the inhibition entry in assay [8] is “Dose-dependent effect”.

What is called IC50 is the midpoint of a concentration-inhibition curve. Read a high IC50 as a need for much substance.
